Shown is part of a subset that was picked to be rich in hits.
Lung fibro prol: antiproliferative effect on LL 47 fibroblasts – human, LL 47 cells, CellTiter-Glo luminescence, primary screen | LL 47 human lung fibroblast viability, ATP luminescence; stronger effect = lower value | viability, % at 10 µM | 85,000 tested, 1.1% active | AID 719, 2007;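 active = viability at or below 50% in the single dose screen; inactive = viability above 50%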;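 also: compound exposure lasted 72 h before the ATP readout; 100% = median luminescence of untreated cell-only wells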
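material = human LL 47 lung fibroblast cells | dosing = compounds added from tenfold dosing solution, 0.1% DMSO final | timing = overnight cell rest, 72 h compound treatment at 37 °C | measured by = CellTiter-Glo luminescence measuring cellular ATP | evaluation = % viability versus median cells-only luminescence | control set = cell-only wells, no compound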
HUVEC prolif 384: inhibitors of HUVEC proliferation, primary screen, cell-based, 384-well | CellTiter-Glo luminescence, 72 h; stronger effect = lower value | viability, % at 10 µM (by protocol) | 86,000 tested, 1.1% active | AID 648, 2007;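 active = viability at or below 30%; inactive = viability above 30%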;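 also: 100% = median luminescence of DMSO-only cell control wells on each plate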
H69AR growth 86K: proliferation blockers of H69AR lung cancer cells, primary screen, cell-based, human, 86K library. H69AR lung tumor viability, ATP luminescence, 72 h; stronger effect = lower value. viability, % at 10 µM. 85,000 tested, 6% active. AID 598, 2007;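 active = viability at or below 40%; inactive = viability above 40%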;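 also: multidrug resistant small cell line overexpressing MRP-1 efflux transporter; 100% = mean luminescence of untreated control wells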
HCT116 bCat-KO: primary screen for growth suppressors in beta-catenin knockout HCT116 cells (colon tumor, human). HCT116 beta-catenin knockout viability, CellTiter-Glo, 60 h; stronger effect = lower value. viability, % at 10 µM. 140,000 tested, 1.5% active. AID 818, 2007;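 active = viability at or under a set limit, the compound median less 4 SD, cut at about 6% in these data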;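 also: 0% = Hyamine 1622 control at 20 µM and 100% = untreated cell control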
PTEN del growth: growth suppression of PTEN-null HCT116, primary screen, cell-based, CellTiter-Glo. HCT116 PTEN-null viability, 60 h; stronger effect = lower value. viability, % at 10 µM. 140,000 tested, 1.2% active. AID 827, 2007;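 active = viability at or below a set limit, 4 SD under the median of all tested compounds, cut at about 3.7% in these data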;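 also: PTEN knockout HCT116 line with beta catenin targeted HCT116 as companion control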
The depositor's hits bear a star.

How did CCOc1cc(C2NC(=O)NC(C)=C2C(=O)OCc2ccccc2)ccc1O (configuration not stated) do in these assays?
Lung fibro prol: 98; HUVEC prolif 384: 104; H69AR growth 86K: 99; HCT116 bCat-KO: 83; PTEN del growth: 93

Results for Cc1ccc(Nc2nnc(-c3ccncc3)s2)c(Br)c1 ?
HCT116 bCat-KO: 77; PTEN del growth: 75

Results for Cc1ccc2oc(-c3ccccc3)nc2c1 ?
Lung fibro prol: 93; HUVEC prolif 384: 96; H69AR growth 86K: 97; HCT116 bCat-KO: 97; PTEN del growth: 99

How did CN(C)c1ccc(/C=C(\Cl)c2nc3ccccc3s2)cc1 do in these assays?
HCT116 bCat-KO: 55; PTEN del growth: 57

What do the screens show for `FC(F)(F)c1nc2ccccc2c2nc3ccccc3n12`?
HCT116 bCat-KO: 97; PTEN del growth: 99

How did N#C/C(=C/c1ccc(N2CCCC2)c([N+](=O)[O-])c1)c1nc2ccccc2[nH]1 do in these assays?
HCT116 bCat-KO: 84; PTEN del growth: 80

What do the screens show for `Cc1ccc(NC(=O)COC(=O)/C=C/c2c(C)nn(-c3ccc(F)cc3)c2Cl)cc1F`?
HCT116 bCat-KO: 79; PTEN del growth: 90

How did N#CC1=C(N)N2C(=C(C#N)C1c1cccc(Br)c1)Nc1ccccc12 (configuration not stated) do in these assays?
HCT116 bCat-KO: 3.2*; PTEN del growth: 2.0*

Results for CC1(C)COC(c2cccc(C3=NC(C)(C)CO3)n2)=N1 ?
HCT116 bCat-KO: 92; PTEN del growth: 98

How did C=C(C)COc1ccc(-c2nc(N)ncc2-c2ccc(OC)cc2)c(O)c1 do in these assays?
Lung fibro prol: 93; HUVEC prolif 384: 99; H69AR growth 86K: 10*; HCT116 bCat-KO: 42; PTEN del growth: 35

How did CC(C)CNC(=O)CN(C)S(=O)(=O)c1ccc(F)cc1 do in these assays?
HCT116 bCat-KO: 97; PTEN del growth: 105

How did Nn1c(-c2cccs2)nc2sc3c(c2c1=O)CCCC3 do in these assays?
Lung fibro prol: 84; HUVEC prolif 384: 69; H69AR growth 86K: 31*; HCT116 bCat-KO: 63; PTEN del growth: 50

What do the screens show for `O=c1[nH]c2cc3c(cc2cc1CN(CCc1ccccc1)Cc1nnnn1C1CCCC1)OCCO3`?
Lung fibro prol: 97; HUVEC prolif 384: 77; H69AR growth 86K: 36*; HCT116 bCat-KO: 74; PTEN del growth: 83

Results for COc1ccc(C2C(C#N)=C(N)Oc3c2sc2nc(C)cc(C)c32)cc1 (configuration not stated) ?
HCT116 bCat-KO: 0.9*; PTEN del growth: 0.6*

Results for O=C(NCc1ccco1)c1ccc(Cn2c(=O)c3ccccc3n(Cc3ccc(Cl)cc3)c2=O)cc1 ?
Lung fibro prol: 69; HUVEC prolif 384: 70; H69AR growth 86K: 23*; HCT116 bCat-KO: 69; PTEN del growth: 47

Results for Oc1ccc(-c2nc(-c3ccc(O)c(O)c3)cs2)cc1 ?
Lung fibro prol: 46*; HUVEC prolif 384: 34; H69AR growth 86K: 12*; HCT116 bCat-KO: 15; PTEN del growth: 11

Results for Cc1ccn2c(-c3csc(NCc4ccccc4)n3)c(C)nc2c1 ?
Lung fibro prol: 85; HUVEC prolif 384: 63; H69AR growth 86K: 22*; HCT116 bCat-KO: 51; PTEN del growth: 49

What do the screens show for `COc1ccc(OC)c(C2CC(=O)c3c([nH]c(C(=O)OC(C)C)c3C)C2)c1` (configuration not stated)?
Lung fibro prol: 56; HUVEC prolif 384: 31; H69AR growth 86K: 28*; HCT116 bCat-KO: 14; PTEN del growth: 15

What do the screens show for `CCOC(=O)c1nnc(-c2ccc(C)cc2)nc1Sc1ccc(Cl)cc1`?
Lung fibro prol: 74; HUVEC prolif 384: 69; H69AR growth 86K: 3.3*; HCT116 bCat-KO: 36; PTEN del growth: 27

How did Fc1ccc2c(c1)C(c1ccncc1)=NNC(c1ccccc1)=N2 do in these assays?
HCT116 bCat-KO: 88; PTEN del growth: 96

What do the screens show for `Cc1cccc(NC(=O)CSc2nc3ccccc3c3nc(CCc4c(C)n[nH]c4C)nn23)c1`?
Lung fibro prol: 26*; HUVEC prolif 384: 2.0*; H69AR growth 86K: 1.1*; HCT116 bCat-KO: 8; PTEN del growth: 15

How did Cc1ccc2c(C)nc(Nc3nc(CSc4nnnn4-c4ccccc4)cc(=O)[nH]3)nc2c1 do in these assays?
Lung fibro prol: 88; HUVEC prolif 384: 88; H69AR growth 86K: 35*; HCT116 bCat-KO: 2.7*; PTEN del growth: 3.3*

How did O=C(CCC(=O)c1ccccc1)NCCc1c[nH]c2ccccc12 do in these assays?
HCT116 bCat-KO: 103; PTEN del growth: 97

Results for CCC1(C)Cc2c(sc3c2c2ncnn2c2nnc(SCC(=O)NCc4ccco4)n32)CO1 (configuration not stated) ?
Lung fibro prol: 96; HUVEC prolif 384: 78; H69AR growth 86K: 37*; HCT116 bCat-KO: 67; PTEN del growth: 68

What do the screens show for `CCN(CC)S(=O)(=O)c1ccc(NC(=O)c2cccc3c2C(=O)N(CCOC)C3)cc1`?
HCT116 bCat-KO: 95; PTEN del growth: 100

Results for COc1ccc(-c2cc(C(=O)Nc3c(C)nn(Cc4ccccc4Cl)c3C)no2)cc1OC ?
Lung fibro prol: 81; HUVEC prolif 384: 47; H69AR growth 86K: 20*; HCT116 bCat-KO: 90; PTEN del growth: 101

How did Cn1c2c(c(=O)c3ccccc31)CCC(C)(C)O2 do in these assays?
HCT116 bCat-KO: 81; PTEN del growth: 91

What do the screens show for `O=C(c1ccc(O)cc1)c1ccc(Cl)cc1`?
HCT116 bCat-KO: 92; PTEN del growth: 111

Results for CCc1cc(-c2n[nH]c(C)c2Oc2ccc(C(C)C)cc2)c(O)cc1O ?
Lung fibro prol: 74; HUVEC prolif 384: 2.5*; H69AR growth 86K: 1.1*; HCT116 bCat-KO: 54; PTEN del growth: 61

How did Cc1cc(=O)oc(C)c1C(=O)N1CCc2c([nH]c3ccccc23)C1C(C)C (configuration not stated) do in these assays?
Lung fibro prol: 98; HUVEC prolif 384: 97; H69AR growth 86K: 82; HCT116 bCat-KO: 76; PTEN del growth: 80

Results for COc1cc2nc(N3CCN(C(=O)C4COc5ccccc5O4)CC3)nc(N)c2cc1OC (configuration not stated) ?
Lung fibro prol: 99; HUVEC prolif 384: 62; H69AR growth 86K: 29*; HCT116 bCat-KO: 4.6*; PTEN del growth: 9

What do the screens show for `CC12CC(NC(=O)N1c1cccc(C(=O)NCc3ccccc3)c1)c1ccccc1O2` (configuration not stated)?
HCT116 bCat-KO: 93; PTEN del growth: 88

Bioassay records as filed in PubChem.
